Laboratory results published in ChEMBL document CHEMBL3352186, “Modification and biological evaluation of thiazole derivatives as novel inhibitors of metastatic cancer cell migration and invasion” (J Med Chem, 2014).
The source made the active and inactive calls. No cut-off for these calls is given here.

Columns and labels:
MDA-MB-231 [1] = test: Cytotoxicity against human MDA-MB-231 cells assessed as survival at 1 uM after 5 days; type: functional; settings: MDA-MB-231, 120 h, read-out: Survival
MDA-MB-231 [2] = test: Antimigratory activity in human MDA-MB-231 cells after 24 hrs using transwell system by light microscopy; type: functional, cell-based; settings: MDA-MB-231, 24 h
Outline: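 Transwell chambers: 2.5×10^4 cells in serum-free, phenol red-free medium in the upper chamber, with DMEM + 5% FBS below as chemoattractant. Compounds at 10^-8, 10^-7, 10^-6 and 10^-5 M, with 0.1% DMSO vehicle, for 24 h. Membranes were scrubbed, formalin-fixed, methanol-permeabilized and stained with 0.1% crystal violet. Migrated cells were counted by light microscopy per 100× field as % of vehicle. IC50 is the concentration giving 50% migration inhibition.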

Chorioallantoic membrane = test: Antiangiogenic activity in chicken egg embryo assessed as inhibition of bFGF/VEGF-induced angiogenesis in chorioallantoic membrane after 3 days; type: functional; settings: Gallus gallus
Outline: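 Fertilized chick embryos were incubated at 37.5 °C for 3 days, removed from the shell, and kept 7 further days. Each compound was added to a collagen plug containing bFGF (10 ng/plug) plus VEGF (30 ng/plug) and placed on the CAM of 10-day embryos for 3 days. PBS was the negative control. Plugs were imaged and scored masked on a 0–3 angiogenesis scale, reported as mean ± SEM, and analysed by one-way ANOVA with Dunnett's test.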

MDA-MB-231 [3] = test: Antiinvasive activity in human MDA-MB-231 cells at 10 uM after 24 hrs by matrigel assay; type: functional; settings: MDA-MB-231, 24 h
Outline: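 Cells serum-starved 24 h, trypsinized and resuspended in medium with DMSO or compound; 2.5×10^4 cells/well seeded on Matrigel-coated inserts. Bottom well held 10% FBS medium with DMSO or 10 μM compound. After 24 h, non-invaded cells were scrubbed off and invaded cells fixed (4% formaldehyde, 10 min, RT), stained with 0.04% crystal violet and counted at 100× in five random fields. Result is % invasion relative to DMSO.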

HeLa (Homo sapiens) = test: Induction of disorganization of actin filaments in human HeLa cells assessed as decrease in F-actin staining intensity near cell membrane at 10^-6 M by phalloidin staining
MDA-MB-231 [4] = test: Antimigratory activity in human MDA-MB-231 cells over-expressed with fascin assessed as inhibition of cell migration at 10 uM after 24 hrs by Transwell assay

Row | SMILES | viability at 1 µM (MDA-MB-231 [1]) [%] | IC50 (MDA-MB-231 [2]) [µM] | inhibition (Chorioallantoic membrane) | inhibition at 10 µM (MDA-MB-231 [3]) [%] | Activity (HeLa (Homo sapiens)) | inhibition (MDA-MB-231 [4])
1 | O=C(Nc1nc(-c2ccc(Br)cc2)cs1)c1ccccc1 | 82.2 | 9.5 | – | – | – | –
2 | Cc1ccc(-c2cs/c(=N\S(=O)(=O)c3ccccc3)n2C)c(C)c1 | 92.4 | 1.46 | – | – | – | –
3 | C#CCn1c(-c2ccccc2)cs/c1=N\C(=O)c1ccccc1 | 63 | 2.78 | – | – | – | –
4 | CN(C(=O)c1ccccc1)c1nc(-c2ccccc2Cl)cs1 | 88.9 | 0.0416 | – | – | – | –
5 | CCn1c(-c2ccccc2)cs/c1=N\C(=O)c1ccccc1 | 68.5 | 0.0515 | – | – | – | –
6 | C=CCn1c(-c2ccc(C)cc2C)cs/c1=N\C(=O)c1ccccc1 | 115 | 0.456 | – | – | – | –
7 | CCN(C(=O)c1ccccc1)c1nc(-c2ccccc2)cs1 | 129 | 0.533 | – | – | – | –
8 | Cn1c(C2CC2)cs/c1=N\C(=O)c1ccccc1 | 90.7 | 0.104 | – | – | – | –
9 | O=C(Nc1nc(-c2cc(C(F)(F)F)cc(C(F)(F)F)c2)cs1)c1ccccc1 | 85.8 | 0.336 | – | – | – | –
10 | COc1cccc(C(=O)N(C)c2nc(-c3cc(OC)c(OC)c(OC)c3)cs2)c1 | 88.9 | 0.646 | – | – | – | –
11 | O=C(Nc1nc(-c2cccc(Br)c2)cs1)c1ccccc1 | 78 | 10 | – | – | – | –
12 | COc1cc(-c2cs/c(=N\C(=O)c3ccccc3)n2C)cc(OC)c1OC | 88.4 | 1.07 | – | – | – | –
13 | COc1cc(C(=O)Nc2nc(-c3cc(OC)c(OC)c(OC)c3)cs2)cc(OC)c1OC | 77.6 | 1.03 | – | – | – | –
14 | COc1cc(-c2csc(NC(=O)c3cccc(OC)c3OC)n2)cc(OC)c1OC | 90.1 | 15 | – | – | – | –
15 | Cc1csc(NC(=O)c2ccccc2)n1 | 103 | 12 | – | – | – | –
16 | COc1cccc(C(=O)/N=c2\scc(-c3cc(OC)c(OC)c(OC)c3)n2C)c1 | 104 | > 50 | – | – | – | –
17 | Cc1sc(N(C)C(=O)c2ccccc2)nc1-c1ccc(F)cc1 | 108 | 1.62 | – | – | – | –
18 | CCCCCCn1c(-c2ccc(C)cc2C)cs/c1=N\C(=O)c1ccccc1 | 90 | 0.045 | Active | > 50 | Active | inactive
19 | CCCCn1c(-c2ccc(C)cc2C)cs/c1=N\C(=O)c1ccccc1 | 70.4 | 0.196 | – | – | – | –
20 | Cc1ccc(-c2cnc(N(C)C(=O)c3ccccc3)s2)cc1 | 59.3 | 1.09 | – | – | – | –
21 | COc1cc(-c2csc(N(C)C(=O)c3cccc(OC)c3OC)n2)cc(OC)c1OC | 118 | 0.108 | – | – | – | –
22 | CCCn1c(-c2ccccc2)cs/c1=N\C(=O)c1ccccc1 | 100 | 0.657 | – | – | – | –

Row | SMILES | viability at 1 µM (MDA-MB-231 [1]) [%] | IC50 (MDA-MB-231 [2]) [µM] | inhibition (Chorioallantoic membrane) | inhibition at 10 µM (MDA-MB-231 [3]) [%] | Activity (HeLa (Homo sapiens)) | inhibition (MDA-MB-231 [4])
23 | COc1cc(-c2csc(N(C)C(=O)c3ccccc3)n2)cc(OC)c1OC | 96.4 | 10 | – | – | – | –
24 | C=CCn1c(-c2ccccc2)cs/c1=N\C(=O)c1ccccc1 | 64.8 | 1.2 | – | – | – | –
25 | COc1ccc(C(=O)N(C)c2nc(-c3cc(OC)c(OC)c(OC)c3)cs2)cc1OC | 102 | > 25 | – | – | – | –
26 | Cc1ccc(-c2cnc(NC(=O)c3ccccc3)s2)cc1 | 55.6 | 0.308 | – | – | – | –
27 | COc1cccc(C(=O)Nc2nc(-c3cc(OC)c(OC)c(OC)c3)cs2)c1 | 92.6 | 14 | – | – | – | –
28 | COc1ccc(C(=O)Nc2nc(-c3cc(OC)c(OC)c(OC)c3)cs2)cc1OC | 87.3 | > 25 | – | – | – | –
29 | COc1ccc(C(=O)N(C)c2nc(-c3cc(OC)c(OC)c(OC)c3)cs2)cc1 | 100 | 0.312 | – | – | – | –
30 | Cn1c(-c2cccc(Br)c2)cs/c1=N\C(=O)c1ccccc1 | 94.4 | 0.302 | – | – | – | –
31 | COc1ccccc1C(=O)Nc1nc(-c2cc(OC)c(OC)c(OC)c2)cs1 | 104 | 8.5 | – | – | – | –
32 | COc1cc(-c2csc(NC(=O)c3ccccc3)n2)cc(OC)c1OC | 95 | > 50 | – | – | – | –
33 | O=C(Nc1nc(-c2cccc(Cl)c2)cs1)c1ccccc1 | 71.4 | 0.123 | – | – | – | –
34 | COc1ccc(C(=O)Nc2nc(-c3cc(OC)c(OC)c(OC)c3)cs2)c(OC)c1 | 93.8 | > 50 | – | – | – | –
35 | Cc1sc(NC(=O)c2ccccc2)nc1-c1ccccc1 | 99 | > 25 | – | – | – | –
36 | CN(C(=O)c1ccccc1)c1nc(-c2cccc(Br)c2)cs1 | 104 | 0.437 | – | – | – | –
37 | COc1ccc(C(=O)N(C)c2nc(-c3cc(OC)c(OC)c(OC)c3)cs2)c(OC)c1 | 119 | 5.04 | – | – | – | –
38 | COc1cc(C(=O)/N=c2\scc(-c3cc(OC)c(OC)c(OC)c3)n2C)cc(OC)c1OC | 81.5 | 1.96 | – | – | – | –
39 | CCCCCCCCCCCCn1c(-c2ccc(C)cc2C)cs/c1=N\C(=O)c1ccccc1 | 110 | 0.024 | Active | > 50 | Active | –
40 | COc1ccccc1C(=O)N(C)c1nc(-c2cc(OC)c(OC)c(OC)c2)cs1 | 109 | > 25 | – | – | – | –
41 | CN(C(=O)c1ccccc1)c1nc(-c2ccc(Br)cc2)cs1 | 65.4 | 0.317 | – | – | – | –
42 | Cn1c(-c2cc(C(F)(F)F)cc(C(F)(F)F)c2)cs/c1=N\C(=O)c1ccccc1 | 79.8 | 0.0961 | – | – | – | –
43 | COc1cc(C(=O)N(C)c2nc(-c3cc(OC)c(OC)c(OC)c3)cs2)cc(OC)c1OC | 115 | 0.47 | – | – | – | –
44 | Cc1s/c(=N\C(=O)c2ccccc2)n(C)c1-c1ccc(F)cc1 | 83.8 | 0.847 | – | – | – | –

Row | SMILES | viability at 1 µM (MDA-MB-231 [1]) [%] | IC50 (MDA-MB-231 [2]) [µM] | inhibition (Chorioallantoic membrane) | inhibition at 10 µM (MDA-MB-231 [3]) [%] | Activity (HeLa (Homo sapiens)) | inhibition (MDA-MB-231 [4])
45 | Cc1ccc(-c2cs/c(=N\C(=O)c3ccccc3)n2C)c(C)c1 | 101 | 0.218 | – | > 50 | – | –
46 | CCCN(C(=O)c1ccccc1)c1nc(-c2ccccc2)cs1 | 116 | 0.077 | – | > 50 | Active | –
47 | O=C(Nc1nc(-c2ccccc2Cl)cs1)c1ccccc1 | 102 | 15 | – | – | – | –
48 | COc1ccc(C(=O)/N=c2\scc(-c3cc(OC)c(OC)c(OC)c3)n2C)cc1 | 106 | 8.04 | – | – | – | –
49 | C#CCN(C(=O)c1ccccc1)c1nc(-c2ccc(C)cc2C)cs1 | 106 | 0.321 | – | – | – | –
50 | Cc1s/c(=N\C(=O)c2ccccc2)n(C)c1-c1ccccc1 | 68.4 | 0.197 | – | – | – | –
51 | CCCn1c(-c2ccc(C)cc2C)cs/c1=N\C(=O)c1ccccc1 | 85 | 0.292 | – | – | – | –
52 | Cc1ccc(-c2cn(C)/c(=N/C(=O)c3ccccc3)s2)cc1 | 113 | > 25 | – | – | – | –
53 | CCn1c(-c2ccc(C)cc2C)cs/c1=N\C(=O)c1ccccc1 | 142 | 1.95 | – | > 50 | – | –
54 | Cn1c(-c2ccc(Br)cc2)cs/c1=N\C(=O)c1ccccc1 | 59.3 | 0.125 | – | – | – | –
55 | Cc1ccc(-c2csc(N(C)S(=O)(=O)c3ccccc3)n2)c(C)c1 | 117 | > 25 | – | – | – | –
56 | C#CCn1c(-c2ccc(C)cc2C)cs/c1=N\C(=O)c1ccccc1 | 70.2 | 3.89 | – | – | – | –
57 | Cc1ccc(-c2csc(NS(=O)(=O)c3ccccc3)n2)c(C)c1 | 137 | 11 | – | – | – | –
58 | COc1cc(-c2cs/c(=N\C(=O)c3ccc(Cl)cc3)n2C)cc(OC)c1OC | 77.6 | 0.758 | – | – | – | –
59 | Cn1c(-c2ccccc2Cl)cs/c1=N\C(=O)c1ccccc1 | 72.2 | 0.268 | – | – | – | –
60 | Cn1c(-c2cccc(Cl)c2)cs/c1=N\C(=O)c1ccccc1 | 35.2 | 0.367 | – | – | – | –
61 | Cc1cs/c(=N\C(=O)c2ccccc2)n1C | 103 | 15 | – | – | – | –
62 | COc1cc(-c2csc(NC(=O)c3ccc(Cl)cc3)n2)cc(OC)c1OC | 85.6 | > 25 | – | – | – | –
63 | COc1ccc(C(=O)Nc2nc(-c3cc(OC)c(OC)c(OC)c3)cs2)cc1 | 93.8 | > 25 | – | – | – | –
64 | Cc1sc(NC(=O)c2ccccc2)nc1-c1ccc(F)cc1 | 53.7 | 9.1 | – | – | – | –
